The record followed here is ChEMBL document CHEMBL3526146, “In vitro and in vivo metabolism and pharmacokinetics of BMS-562086, a potent and orally bioavailable corticotropin-releasing factor-1 receptor antagonist” (Drug Metab Dispos, 2012).

Series [1] is described as follows: Drug metabolism in cynomolgus monkey cryopreserved hepatocytes assessed as DPH-123554 metabolite level at 25 uM after 3 hrs by LC-MS/MS analysis. Type of series: ADME, cell-based, Macaca fascicularis, Hepatocyte. In short, it runs like this:
(§1)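 Mouse, rat, dog, monkey and human hepatocytes (trypan blue viability checked) at 1.0×10^6 cells/ml in Krebs-Henseleit buffer were incubated with 25 µM compound, in duplicate. Conditions were 37°C, 95/5 O2/CO2, orbital shaking, 3 h. 7-Ethoxycoumarin and 7-hydroxycoumarin (100 µM) served as positive controls, with a cell-free negative control. Reactions were quenched with ice-cold acetonitrile, then sonicated and centrifuged; supernatants were analysed by LC/MS/MS.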

A short description of series [2]: Drug metabolism in rat hepatocytes assessed as BMS-572273 metabolite level at 25 uM after 3 hrs by LC-MS/MS analysis. Type of series: ADME, cell-based, Hepatocyte. Summed up: (§2)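 Hepatocytes checked for viability by trypan blue exclusion, then diluted in Krebs-Henseleit buffer to 1.0 × 10^6 cells/ml. Incubated in duplicate with 25 µM compound at 37°C for 3 h on an orbital shaker (80 rpm) under 95/5 O2/CO2. Negative control had no cells. Stopped with ice-cold acetonitrile, sonicated, centrifuged; supernatant analysed by LC/MS/MS.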

Series [3] can be described thus: Drug metabolism in rat hepatocytes assessed as DPH-123554 metabolite level at 25 uM after 3 hrs by LC-MS/MS analysis. Type of series: ADME, cell-based, Hepatocyte. Summed up:
as §2

Series [4] in a line: Retention time of the compound by HPLC method. Type of series: physicochemical.
Series [5] in a line: Drug metabolism in mouse liver microsomes assessed as BMS-572273 metabolite level at 100 uM after 1 hr in presence of NADPH. Type of series: ADME. In short, it runs like this:
(§3)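 Liver microsomes (1 mg/ml protein) in 100 mM phosphate buffer with 100 µM test compound. Reaction started by adding NADPH (1 mM), then run at 37°C for 1 h in a shaking water bath, in duplicate. Controls lacked microsomal protein or NADPH; 7-ethoxycoumarin (100 µM) was the positive control. Metabolites identified by LC/MS/MS.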

Series [6] is described as follows: Drug metabolism in mouse liver microsomes assessed as DPH-124921 metabolite level at 100 uM after 1 hr in presence of NADPH. Type of series: ADME. In short, it runs like this: as §3
(Liver microsomes are vesicles of endoplasmic reticulum, rich in cytochrome P450 enzymes.)

In series [7] the test system is Liver microsome. The series can be described thus: Drug metabolism in human liver microsomes assessed as DPH-123554 metabolite level at 100 uM after 1 hr in presence of NADPH. Type of series: ADME. In short, it runs like this:
as §3

The test system of series [8] is Liver microsome. The series can be described thus: Drug metabolism in dog liver microsomes assessed as DPH-124921 metabolite level at 100 uM after 1 hr in presence of NADPH. Type of series: ADME, Canis lupus familiaris. In short, it runs like this: (§4)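 Mouse, rat, dog, monkey and human liver microsomes (1 mg/ml protein) were incubated with 100 µM compound in 100 mM phosphate buffer. Reactions were started with 1 mM NADPH and run 1 h at 37°C in duplicate. Controls lacked protein or NADPH, plus a 7-ethoxycoumarin (100 µM) positive control. Metabolites were identified by LC/MS/MS.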

Series [9] can be described thus: Drug metabolism in mouse liver microsomes assessed as DPH-123554 metabolite level at 100 uM after 1 hr in presence of NADPH. Type of series: ADME. Summed up: as §3
Series [10] in a line: Drug metabolism in mouse hepatocytes at 25 uM after 3 hrs by LC-MS/MS analysis. Type of series: ADME, cell-based, Hepatocyte. Summed up:
as §2

A short description of series [11]: Drug metabolism in human cryopreserved hepatocytes assessed as DPH-124921 metabolite level at 25 uM after 3 hrs by LC-MS/MS analysis. Type of series: ADME, cell-based, Hepatocyte. In short, it runs like this:
as §2

Series [12] relates to Liver microsome. The series can be described thus: Drug metabolism in rat liver microsomes at 100 uM after 1 hr in presence of NADPH. Type of series: ADME. In short, it runs like this:
as §3

Series [13] relates to Liver microsome. The series can be described thus: Drug metabolism in rat liver microsomes assessed as DPH-124921 metabolite level at 100 uM after 1 hr in presence of NADPH. Type of series: ADME. In short, it runs like this:
as §3

Series [14] relates to Hepatocyte. As to the kind of experiment: Detection of compound level in rat hepatocytes treated with 25 uM of BMS-562086 after 3 hrs by LC-MS/MS analysis. Type of series: ADME, cell-based. In short, it runs like this: as §1
Series [15] is described as follows: Drug metabolism in cynomolgus monkey liver microsomes at 100 uM after 1 hr in presence of NADPH. Type of series: ADME, Macaca fascicularis. In short, it runs like this:
as §4

For series [16], the system named is Liver microsome. The series can be described thus: Detection of compound level in human liver microsomes treated with 100 uM of BMS-562086 after 1 hr by LC-MS/MS analysis.
The nature of series [17]: Drug metabolism in cynomolgus monkey liver microsomes assessed as BMS-572273 metabolite level at 100 uM after 1 hr in presence of NADPH. Type of series: ADME, Macaca fascicularis. In short, it runs like this:
as §4

Series [18] can be described thus: AUC (infinity) in chimpanzee at 1 mg/kg, po. Type of series: ADME, organism-based, Pan troglodytes. The note with it: plasma. More on the design: dose 1 mg/kg, route oral, time infinity. In short, it runs like this:
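Two fasted male chimpanzees (58, 72 kg) received 1 mg/kg orally as a suspension in 0.5% methylcellulose/orange drink with 1% Tween 80 (1:1). Blood was sampled 0-96 h post-dose. Plasma was assayed by validated LC/MS/MS (LLOQ 1.00 ng/ml). Noncompartmental analysis gave AUC(INF) by the mixed log-linear trapezoidal method, with Cmax observed directly; values are mean (min, max).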

Series [19] can be described thus: Oral bioavailability in chimpanzee at 1 mg/kg. The note with it: Pan troglodytes, in vivo.
Series [20] in a line: Drug metabolism in human cryopreserved hepatocytes assessed as decrease of compound level at 25 uM after 3 hrs by HPLC analysis. Type of series: ADME, cell-based, Hepatocyte. The note with it: read-out: Drug metabolism.
The test system of series [21] is Liver microsome. As to the kind of experiment: Drug metabolism in human liver microsomes assessed as BMS-572273 metabolite formation at 100 uM after 1 hr in presence of NADPH and ketoconazole. Type of series: ADME.
A short description of series [22]: Protein binding in rat serum after 3 hrs by equilibrium dialysis. Type of series: ADME, cell-free. The note with it: read-out: PB (converted). Summed up: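 Equilibrium dialysis of serum spiked to final 12.8, 25.6 and 38.5 µM against 134 mM phosphate buffer, pH 7.4, through a 10,000 Da cutoff membrane. Cells rotated at 20 rpm, 37°C, 3 h. Percent unbound taken as buffer concentration divided by serum concentration.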

The nature of series [23]: Drug metabolism in human cryopreserved hepatocytes assessed as […] at 25 uM after 3 hrs by HPLC analysis. Type of series: ADME, cell-based, Hepatocyte.
For series [24], the system named is Serum. As to the kind of experiment: Metabolic stability in dog serum after 3 hrs by equilibrium dialysis. Type of series: ADME, cell-free, Canis lupus familiaris. Summed up:
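Stability assessed in the serum samples from the equilibrium-dialysis setup: compound at final 12.8, 25.6 and 38.5 µM, dialysed against 134 mM phosphate buffer, pH 7.4, at 37°C with rotation at 20 rpm. Samples monitored for degradants over the 3-h incubation.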

Series [25] in a line: AUC (infinity) in Sprague-Dawley rat at 5 mg/kg, po. Further details: time infinity, dose 5 mg/kg, route oral. Type of series: ADME, organism-based. The note with it: plasma. Summed up:
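Male Sprague-Dawley rats (n=3 per route, 0.34-0.35 kg, cannulated), fasted ~18 h pre-dose and 4 h post-dose. Dosing was 1 mg/kg IV bolus in 20% ethanol/saline via the jugular cannula, or 5 mg/kg oral gavage in 0.5% aqueous methylcellulose. Jugular blood was sampled 0-96 h. Plasma was assayed by validated LC/MS/MS (LLOQ 1.00 ng/ml), and AUC(INF) was derived by noncompartmental mixed log-linear trapezoidal analysis.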

Series [26] can be described thus: AUC (infinity) in beagle dog at 5 mg/kg, po. Further details: time infinity, dose 5 mg/kg, route oral. Type of series: ADME, organism-based, Canis lupus familiaris. Particulars: plasma. Summed up: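 Male beagle dogs (n=3, 10.1-12.7 kg) in a one-way IV/PO crossover with one-week washout, fasted ~15 h pre-dose and 4 h post-dose. Dosing was 1 mg/kg IV bolus into the saphenous vein in DMA:propylene glycol:water (1:7:2), or 5 mg/kg gavage in 0.5% methylcellulose. Blood was sampled 0-96 h. Plasma was assayed by LC/MS/MS (LLOQ 1.00 ng/ml) with noncompartmental analysis; Cmax was observed directly.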

Regarding `COc1ccc(-c2c(C)nn3c(N)nc(C)nc23)c(C)n1`, the Drug metabolism entry in series [1], in [2], in series [3], in series [5], in series [6] and in series [7] was “metabolite_detected” each time. Also, the Drug metabolism result in [8], in [9], in series [10], in series [11], in [12] and in series [13] was “metabolite_detected” each time. For the same compound, the Drug metabolism result in series [14], in series [15], in [16] and in [17] was “metabolite_detected” each time. For the same compound, the Retention_time in [4] was 28.5 min.
As for `COc1ccc(-c2c(C)nn3c(O)nc(C)nc23)c(C)n1`, the Drug metabolism entry in series [1], in series [2], in [3], in [5], in series [6] and in [7] was “metabolite_detected” in each case. For the same compound, the Drug metabolism entry in [8], in series [9], in series [10], in [11], in series [12] and in [13] was “metabolite_detected” throughout. Further, the Drug metabolism result in [14], in series [15], in [16] and in series [17] was “metabolite_detected” throughout. In [4], this compound returned a Retention_time of 25.6 min.
Take `CC[C@@H](C)Nc1nc(C)nc2c(-c3ccc(O)nc3C)c(C)nn12`: the Drug metabolism result in [1], in series [2], in [3], in [5], in series [6] and in series [7] was “metabolite_detected” throughout. Besides, the Drug metabolism entry in [8], in [9], in [10], in [11], in series [12] and in [13] was “metabolite_detected” in each case. Moreover, the Drug metabolism entry in series [14], in [15], in series [16] and in series [17] was “metabolite_detected” throughout. This compound displayed a Retention_time in [4] of 32.1 min.
For `CC[C@@H](C)Nc1nc(C)nc2c(-c3ccc(OC)nc3C)c(C)nn12` [PEXACERFONT], the Drug metabolism entry in series [1], in [2], in series [3], in series [5], in series [6] and in series [7] was “metabolite_detected” each time. The Drug metabolism result is “metabolite_detected” in [8]; “metabolite_detected” in series [9]; “metabolite_detected” in [10]; “metabolite_detected” in series [11]; “metabolite_detected” in series [12]; “metabolite_not_detected” in series [21]. In addition, the Drug metabolism entry in series [13], in series [14], in series [23], in series [15], in [16] and in series [17] was “metabolite_detected” each time. The compound also registered a Retention_time in [4] of 52.2 min. In addition, the figures for the AUC(0-inf) in series [18], in series [25] and in series [26] were 13.9 µM·h, 5.82 µM·h and 13 µM·h, respectively. Further, the bioavailability (in general, dose-corrected exposure relative to a reference, in per cent) in [19] was 58.5%. Also, in series [20], the metabolised at 3 h, 25 µM turned out to be 40%. Moreover, in series [22], the fraction unbound at 3 h was 0.064. In series [24], the Stability entry is “Stable”.
